The results in this text go back to ChEMBL document CHEMBL4004800, “Thiol-Based Probe for Electrophilic Natural Products Reveals That Most of the Ammosamides Are Artifacts” (J Nat Prod, 2017).

The subject of data set [1] is HCT-116. The data set is described as follows: Cytotoxicity against human HCT116 cells assessed as growth inhibition by MTS assay. The class given is functional, cell-based. In short, it runs like this:
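HCT-116 colorectal cells, cultured as in earlier work, were tested by colorimetric MTS assay. Compounds were supplied in DMSO from a 10 mg mL⁻¹ stock. IC50 came from a four-parameter sigmoidal fit, and values are averages of three measurements. Controls were DMSO (negative) and etoposide (positive, 4 mg mL⁻¹ stock in DMSO).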
In general terms: Tetrazolium dyes change colour on reduction, which living cells bring about.

In data set [2] the test system is HCT-116. The data set is described as follows: Cytotoxicity against human HCT116 cells assessed as growth inhibition at 78.125 ug/ml by MTS assay relative to control. The class given is functional. Particulars: read-out: GI.
Data set [3] in a line: Stability of the compound in culture medium.
Data set [4] in a line: Drug metabolism assessed as half life for ammosamide B formation. In kind it is physicochemical.
The test system of another data set is Escherichia coli. Briefly: Antibacterial activity against Escherichia coli MG1655 at 10 ug after 48 hrs by disk diffusion method. In kind it is functional. Particulars: K-12 substr. MG1655. In short, it runs like this: (§1)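 Kirby–Bauer disk diffusion on LB agar swabbed with inocula from 24 h LB (pH 7.0) precultures grown at rt, 200 rpm. Each 6 mm paper disc carried 10 μg compound, applied as […] in MeOH and dried before placement. Controls were MeOH (10 μL) as negative and ciprofloxacin 5 μg as positive. Plates were incubated 48 h.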
A general note: A growth-free zone around the sample is the usual read-out of agar diffusion tests.

Another data set deals with Bacillus oceanisediminis. The data set is described as follows: Antibacterial activity against Bacillus oceanisediminis CNY-977 at 10 ug after 48 hrs by disk diffusion method. In kind it is functional. In short, it runs like this:
as §1

The nature of data set [5]: Drug metabolism assessed as compound formation from ammosamide C. In kind it is physicochemical. In short, it runs like this: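 Ammosamide C TFA salt kept at rt in seawater-based A1 medium pH 10.0 (1.0 mg/500 μL; pH 6.8 control), PBS pH 10 (2.0 mg/1.0 mL), saturated NaHCO₃ pH 8.1 (2.0 mg/1.0 mL), or PBS pH 10 with 7 equiv L-cysteine. Products followed over days by analytical C18 ELSD-UV/vis-HPLC (1–60% CH₃CN, 0.1% formic acid), plus LC-HRMS for the buffer reactions.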

For the next data set, the system named is HCC44. The data set is described as follows: Cytotoxicity against human HCC44 cells. In kind it is functional, cell-based.
The mark [6] stands for this setting: Homo sapiens, HCT-116, read-out: IC50.

Active and inactive are the calls of the source. The calls are words filed in the database; no cut-off is given here.

Broadly, the IC50 is the concentration that inhibits the measured activity by half. Regarding `CCCNC1=[N+](C)c2c(N)c(Cl)c(N)c3nc(C(N)=O)cc1c23`, in the data set on HCT-116 [1] (setting [6]), the IC50 was 6.8 µM.

On to `CNC(=O)c1cc(C(N)=O)nc2c1C(=O)C(=O)C(Cl)=C2N`, for which the IC50 result with HCT-116 [1] (hct-116) is given as “Not Active”. The inhibition of growth at 78.125 µg/mL in the data set on HCT-116 [2] turned out to be 97%.

In the case of `C[N+]1=Cc2cc(C(N)=O)nc3c(N)c(Cl)c(N)c1c23`, the Stability entry in data set [3] is “Stable”. In addition, in the data set on HCT-116 [1] (setting [6]), the IC50 came out at 5.5 µM. Besides, in data set [4], the t1/2 worked out at 10 days. Further, the outcome in the data set on Escherichia coli and in the data set on Bacillus oceanisediminis was Active.

`CC(=O)NCCSC1=[N+](C)c2c(N)c(Cl)c(N)c3nc(C(N)=O)cc1c23`: the IC50 result in the data set on HCT-116 [1] (hct-116) was “Not Active”. Further, in the data set with HCT-116 [2], the inhibition of growth at 78.125 µg/mL was 26%.

Regarding `CN1C(=S)c2cc(C(N)=O)nc3c(N)c(Cl)c(N)c1c23`, the IC50 entry with HCT-116 [1] (hct-116) is “Not Active”. Also, the inhibition of growth at 78.125 µg/mL in the data set with HCT-116 [2] worked out at 19%. Moreover, the result in the data set on Escherichia coli was Active.

For `CN1C(=O)c2cc(C(N)=O)nc3c(N)c(Cl)c(N)c1c23` [AMMOSAMIDE B], the IC50 with HCT-116 [1] (setting [6]) came to 29 µM. In addition, the Drug metabolism result in data set [5] is reported as “Metabolite_Detected”. Also, the outcome with Escherichia coli was Active.

Take `CN1/C(=N/c2ccc(Cl)cc2)c2cc(C(N)=O)nc3c(N)c(Cl)c(N)c1c23`: in the data set on HCT-116 [1] (setting [6]), the IC50 was 39 µM.

Take `CC(C)/N=C1\c2cc(C(N)=O)nc3c(N)c(Cl)c(N)c(c23)N1C`: in the data set with HCC44, the IC50 was found to be 1100 nM.

For the compound `COc1cc([C@@H]2c3cc4c(cc3[C@@H](O[C@@H]3O[C@@H]5CO[C@@H](C)O[C@H]5[C@H](O)[C@H]3O)[C@H]3COC(=O)[C@H]23)OCO4)cc(OC)c1O` [ETOPOSIDE], the IC50 with HCT-116 [1] (setting [6]) lay in the range of 0.49 to 4.9 µM.

Regarding `CCCCCC/N=C1\c2cc(C(N)=O)nc3c(N)c(Cl)c(N)c(c23)N1C`, 500 nM corresponded to half-maximal inhibition in the data set on HCC44 (IC50).
